Published values of several laboratories.
Target: Proto-oncogene tyrosine-protein kinase Src (SRC, Homo sapiens, UniProt P12931)

| SMILES | read-out | technique | concentration | remaining binding |
| --- | --- | --- | --- | --- |
| Cc1cc(-n2nc(Cc3cc(F)cc(C(F)(F)F)c3)nc2C)ccc1C(N)=O | cell-free assay | competition with immobilised ligand | 1 µM | 95% |
| O=C(c1ccc(Nc2ncc(Cl)c(-c3ccc(Cl)s3)n2)cc1)N1CCC(N2CCCC2)CC1 | binding | competition with immobilised ligand | 1 µM | 77% |
| Cc1c(NC(=O)c2cc(C(N)=O)nc3cc(F)ccc23)c(C(F)(F)F)nn1Cc1ccc(C#N)cc1 | cell-free assay | competition with immobilised ligand | 1 µM | 81% |
| CC1CCCN1c1nccc(-c2cnn3ncccc23)n1 (stereo not shown) | binding |  | 1 µM | 100% |
| Cc1cnc(Nc2ccc(C(=O)N3CCC(N4CCCC4)CC3)cc2)nc1-c1cc2ccccc2s1 | binding | competition with immobilised ligand | 1 µM | 16% |
| CNC(=O)Nc1ccc2c(c1)[C@@]1(CC2)OC(=O)N(CC(=O)N(Cc2ccc(F)cc2)[C@@H](C)C(F)(F)F)C1=O | cell-free assay | competition with immobilised ligand | 1 µM | 90% |
| Cc1cnn2ncc(-c3ccnc(N(C)C)n3)c2c1 | binding |  | 1 µM | 100% |
| O=C(NCC1CCOCC1)c1n[nH]cc1NC(=O)c1c(F)cccc1F | binding | competition with immobilised ligand | 1 µM | 86% |
| O=C(Nc1cccnn1)N1CC(C/C=C/c2cncc(Oc3ccc(C(F)(F)F)cn3)n2)C1 | cell-free assay | competition with immobilised ligand | 1 µM | 100% |
| COc1ccnn2ncc(-c3ccnc(N(C)C)n3)c12 | binding |  | 1 µM | 100% |
| Nc1ncc2c(n1)-c1c([nH]c3ccc(C#CC4CC4)cc13)CCCC2 | binding | competition with immobilised ligand | 1 µM | 100% |
| CN(C)c1nccc(-c2cnn3ncccc23)n1 | binding |  | 1 µM | 100% |
| CN(C)c1ncnc(-c2ccc3nc(Nc4cc(CN5CCN(C(=O)CC(F)(F)F)CC5)ccn4)[nH]c3c2)c1Cl | cell-free assay | competition with immobilised ligand | 1 µM | 100% |
| C[C@H]1CCN(c2nccc(-c3cnn4ncccc34)n2)C1 | binding |  | 1 µM | 100% |
| COC(=O)Nc1nc2ccc(C(=O)c3ccccc3)cc2[nH]1 | cell-free assay | competition with immobilised ligand | 10 µM | 34% |
| N[C@H]1CCN(c2nccc(-c3cnn4ncccc34)n2)C1 | binding |  | 1 µM | 88% |
| CCC(=N\O)/C(C)=C/c1ccc(F)cc1 | cell-free assay | competition with immobilised ligand | 1 µM | 91% |
| COc1ncc2cc3ccccc3nc2c1C#N | cell-free assay | competition with immobilised ligand | 5 µM | 88% |
| COc1cnc(Nc2cccc(S(N)(=O)=O)c2)nc1N1CCN(c2ccccc2)C(=O)C1 | binding | competition with immobilised ligand | 1 µM | 100% |
| FC(F)(F)Oc1cccc(-c2cnc3ccc(-c4ccncc4)nn23)c1 | binding | competition with immobilised ligand | 5 µM | 56% |
| CNC(=O)[C@@H]1CC[C@@H](n2c(-c3ccc4cnccc4c3)nc3ccc(C(=O)NCc4cccc(C(N)=O)c4)cc32)C1 | binding | competition with immobilised ligand | 1 µM | 100% |
| O=c1nc(-c2ccccn2)sc2ccccc12 | cell-free assay | competition with immobilised ligand | 1 µM | 92% |
| CN(C)c1nccc(-c2cnc3ncccn23)n1 | binding |  | 1 µM | 89% |
| O=C(NCCCN1CCOCC1)c1ccc(Nc2ncc(Cl)c(-c3ccc(Cl)s3)n2)cc1 | binding | competition with immobilised ligand | 1 µM | 100% |
| N#Cc1ccccc1CSc1nnc2c(n1)[nH]c1ccccc12 | binding | competition with immobilised ligand | 10 µM | 100% |
